Assay results as given in article PMC6923798 (Bioorganic chemistry, 2018).

Tests used:
[1] = system: HCT-116; assay: NCI in vitro five dose anticancer assay; assay type: cell-based, human
[2] = system: UACC-62; assay: NCI in vitro five dose anticancer assay; assay type: cell-based, human
[3] = system: MDA-MB-435; assay: NCI in vitro five dose anticancer assay; assay type: cell-based, human
[4] = system: K-562 cell line; assay: NCI in vitro one dose anticancer assay; assay type: cell-based; settings: Homo sapiens, K562, 48 h, read-out: % growth inhibition
Method in brief: (§1)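 NCI protocol. Test compound added once at 10−5 M to ~60 human tumour lines from nine subpanels. Incubated 48 h at 37 °C, 5% CO2, 95% air, 100% relative humidity. Endpoint by sulforhodamine B protein staining with spectrophotometric absorbance. Growth of treated cells reported as percent of untreated cells.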

[5] = system: HL-60(TB); assay: NCI in vitro five dose anticancer assay; assay type: cell-based, human
[6] = system: CCRF-CEM; assay: NCI in vitro five dose anticancer assay; assay type: cell-based, human; settings: 48 h
[7] = system: TK-10; assay: NCI in vitro five dose anticancer assay; assay type: cell-based, human
[8] = system: HT29; assay: NCI in vitro five dose anticancer assay; assay type: cell-based, human
[9] = system: MDA-MB-468; assay: NCI in vitro five dose anticancer assay; assay type: cell-based, human
[10] = system: RPMI-8226 cell line; assay: NCI in vitro one dose anticancer assay; assay type: cell-based; settings: Homo sapiens, RPMI-8226, 48 h, read-out: % growth inhibition
Method in brief: as §1

[11] = system: KG-1a; assay: MTT anti-proliferative assay; assay type: cell-based, human; settings: Homo sapiens, KG-1a, 24 h, read-out: IC50 ± SD, KG-1a
[12] = system: SK-OV-3; assay: NCI in vitro five dose anticancer assay; assay type: cell-based, human
[13] = system: DU-145; assay: NCI in vitro five dose anticancer assay; assay type: cell-based, human
[14] = system: BT-549; assay: NCI in vitro five dose anticancer assay; assay type: cell-based, human
[15] = system: HCC-2998; assay: NCI in vitro five dose anticancer assay; assay type: cell-based, human
[16] = system: NCI-H23; assay: NCI in vitro five dose anticancer assay; assay type: cell-based, human
[17] = system: KM12; assay: NCI in vitro five dose anticancer assay; assay type: cell-based, human
[18] = system: STAT3; assay: STAT3 activation assay; assay type: cell-based, human; settings: K-562 cells, 10 μM, 24 h, nuclear extracts
Method in brief: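 K562 cells seeded overnight in 10 cm plates, then given vehicle, test compound (10 μM) or WP1066 (positive control) for 24 h. Nuclear fractions extracted by kit. STAT3 activation measured in nuclear extracts by TransAM STAT3 ELISA per manufacturer. Mean ± SD of three independent experiments, each in triplicate.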

[19] = system: RXF 393; assay: NCI in vitro five dose anticancer assay; assay type: cell-based, human
[20] = system: A549/ATCC; assay: NCI in vitro five dose anticancer assay; assay type: cell-based, human
[21] = system: SF-295; assay: NCI in vitro five dose anticancer assay; assay type: cell-based, human
[22] = system: IGROV1; assay: NCI in vitro five dose anticancer assay; assay type: cell-based, human
[23] = system: HOP-92; assay: NCI in vitro five dose anticancer assay; assay type: cell-based, human
[24] = system: NCI-H460; assay: NCI in vitro five dose anticancer assay; assay type: cell-based, human
[25] = system: IL-6; assay: IL-6 ELISA in K-562 cells; assay type: cell-based, human
Method in brief: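 K-562 cells exposed 24 h to vehicle (DMSO), test compound at 10 μM or dexamethasone (positive control). IL-6 secreted into cell-free supernatant quantified by human IL-6 ELISA kit. Expressed as % of vehicle control, mean ± SD of three independent experiments, each in triplicate. Time course: in 12-well plates, medium changed when compound (10 μM) added, and media sampled at 0, 1, 4, 8, 12, 24, 48 h.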

[26] = system: COLO 205; assay: NCI in vitro five dose anticancer assay; assay type: cell-based, human
[27] = system: MALME-3M; assay: NCI in vitro five dose anticancer assay; assay type: cell-based, human; settings: 48 h
[28] = system: ACHN; assay: NCI in vitro five dose anticancer assay; assay type: cell-based, human; settings: 48 h
[29] = system: MCF7; assay: NCI in vitro five dose anticancer assay; assay type: cell-based, human

`COc1ccc(C=CC(=O)c2ccc(NC(=O)CSc3nnc(-c4cc(OC)c(OC)c(OC)c4)o3)cc2)cc1` [Compound 8v, N-(4-(3-(4-Methoxyphenyl)acryloyl)phenyl)-2-((5-(3,4,5-trimethoxy-phenyl)-1,3,4-oxadiazol-2-yl)thio)acetamide] was tested, and the TGI ([1]; HCT-116, Colon Cancer, five dose, 48 h, SRB) was 1940 nM, the GI50 ([1]; Homo sapiens, HCT-116, 48 h) was 500 nM and the GI50 ([2]; Homo sapiens, UACC-62, 48 h) was 1730 nM. It also gave a TGI ([2]; UACC-62, Melanoma, five dose, 48 h, SRB) of 3430 nM, a GI50 ([3]; Homo sapiens, MDA-MB-435, 48 h) of 1700 nM and a TGI ([3]; MDA-MB-435, Melanoma, five dose, 48 h, SRB) of 3400 nM. For the same molecule, the inhibition at 10 µM [4] was 35.8 to 152%, the TGI ([5]; HL-60(TB), Leukemia, five dose, 48 h, SRB) was 4100 nM and the GI50 ([5]; Homo sapiens, HL-60, 48 h) was 2000 nM. For the same molecule, the GI50 ([6]; Homo sapiens) was 1840 nM, the TGI ([6]; Leukemia, five dose, SRB) was 4560 nM and the GI50 ([7]; Homo sapiens, TK-10, 48 h) was 1520 nM. The TGI ([7]; TK-10, Renal Cancer, five dose, 48 h, SRB) was 3030 nM, the TGI ([8]; HT29, Colon Cancer, five dose, 48 h, SRB) was 3620 nM and the GI50 ([8]; Homo sapiens, HT-29, 48 h) was 1830 nM. For the same molecule, the GI50 ([9]; Homo sapiens, MDA-MB-468, 48 h) was 2100 nM, the TGI ([9]; MDA-MB-468, Breast cancer, five dose, 48 h, SRB) was 5020 nM and the inhibition at 10 µM [10] was 31.3 to 144%. For the same molecule, the IC50 [11] was 3450 ± 250 nM, the GI50 ([12]; Homo sapiens, SK-OV-3, 48 h) was 2420 nM and the TGI ([12]; SK-OV-3, Ovarian Cancer, five dose, 48 h, SRB) was 5680 nM. It also gave a TGI ([13]; DU-145, Prostate Cancer, five dose, 48 h, SRB) of 3210 nM, a GI50 ([13]; Homo sapiens, DU-145, 48 h) of 1750 nM and a TGI ([14]; BT-549, Breast cancer, five dose, 48 h, SRB) of 2810 nM. It also gave a GI50 ([14]; Homo sapiens, BT-549, 48 h) of 1400 nM, a TGI ([15]; HCC-2998, Colon Cancer, five dose, 48 h, SRB) of 3650 nM and a GI50 ([15]; Homo sapiens, HCC 2998, 48 h) of 1880 nM. It also gave a GI50 ([16]; Homo sapiens, NCI-H23, 48 h) of 1880 nM, a TGI ([16]; NCI-H23, Non-Small Cell Lung Cancer, five dose, 48 h, SRB) of 3970 nM and a GI50 ([17]; Homo sapiens, KM12, 48 h) of 1770 nM. The TGI ([17]; KM12, Colon Cancer, five dose, 48 h, SRB) was 3400 nM, the “inhibition of STAT3 activation” value [18] was “most effective” and the GI50 ([19]; Homo sapiens, RXF 393, 48 h) was 1740 nM. The TGI ([19]; RXF 393, Renal Cancer, five dose, 48 h, SRB) was 3540 nM, the TGI ([20]; A549/ATCC, Non-Small Cell Lung Cancer, five dose, 48 h, SRB) was 3530 nM and the GI50 ([20]; Homo sapiens, A549, 48 h) was 1840 nM. For the same molecule, the GI50 ([21]; Homo sapiens, SF-295, 48 h) was 1770 nM, the TGI ([21]; SF-295, CNS cancer, five dose, 48 h, SRB) was 3350 nM and the GI50 ([22]; Homo sapiens, IGROV-1, 48 h) was 1540 nM. For the same molecule, the TGI ([22]; IGROV1, Ovarian Cancer, five dose, 48 h, SRB) was 3750 nM, the TGI ([23]; HOP-92, Non-Small Cell Lung Cancer, five dose, 48 h, SRB) was 4230 nM and the GI50 ([23]; Homo sapiens, HOP-92, 48 h) was 1930 nM. It also gave a GI50 ([24]; Homo sapiens, NCI-H460, 48 h) of 2000 nM, a TGI ([24]; NCI-H460, Non-Small Cell Lung Cancer, five dose, 48 h, SRB) of 3850 nM and an activity at 10 µM ([25]; Homo sapiens, K562, 24 h, read-out: IL-6 protein levels (% of control)) of 20%. For the same molecule, the “IL-6 levels after 48 h” value ([25]; K-562 cells, 10 μM, time course) was “still downregulated”, the “time of initial downregulation of IL-6 protein levels after treatment” value ([25]; K-562 cells, 10 μM, time course 0-48 h) was 8 h and the TGI ([26]; COLO 205, Colon Cancer, five dose, 48 h, SRB) was 3840 nM. It also gave a GI50 ([26]; Homo sapiens, COLO 205, 48 h) of 1940 nM, a GI50 ([27]; Homo sapiens, Malme-3M) of 1680 nM and a TGI ([27]; MALME-3M, Melanoma, five dose, SRB) of 3450 nM. It also gave a GI50 ([28]; Homo sapiens) of 1720 nM, a TGI ([28]; Renal Cancer, five dose, SRB) of 3220 nM and a GI50 ([29]; Homo sapiens, MCF7, 48 h) of 1270 nM. It also gave a TGI ([29]; MCF7, Breast cancer, five dose, 48 h, SRB) of 3680 nM.
